Test results published in ChEMBL document CHEMBL1287652, “QSAR modeling, synthesis and bioassay of diverse leukemia RPMI-8226 cell line active agents” (2010).

How the values were obtained:
Assay type in all cases: functional
[1] = system: MCF7; test: Antitumor activity against human MCF7 cells after 48 hrs by sulforhodamine B assay; details: MCF7, 48 h
Method in brief: (§1)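 Cells were grown in RPMI-1640 with 5% FBS and 2 mM L-glutamine, plated at 5000–40,000 cells/well, and preincubated for 24 h. A time-zero plate was TCA-fixed. Compounds were added from DMSO stock at five concentrations for 48 h at 37 °C. Cells were fixed with TCA (adherent 10%, suspension 16%) and stained with SRB, and A515 was read. GI50 and TGI were calculated from Tz, control and test absorbances.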

[2] = system: SNB-75; test: Antitumor activity against human SNB75 cells after 48 hrs by sulforhodamine B assay; details: SNB-75, 48 h
Method in brief: (§2)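 Cells were cultured in RPMI-1640 (5% FBS, 2 mM L-glutamine), pre-incubated for 24 h with time-zero plates TCA-fixed, then exposed for 48 h to five serial dilutions. The SRB read-out at 515 nm used time-zero, control and test absorbances. GI50 solves [(Ti−Tz)/(C−Tz)]×100 = 50 (net protein increase). TGI is the concentration giving 100% growth inhibition.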

[3] = system: COLO 205; test: Antitumor activity against human COLO205 cells after 48 hrs by sulforhodamine B assay; details: COLO 205, 48 h; method in brief: as §1
[4] = system: SK-MEL-28; test: Antitumor activity against human SK-MEL-28 cells after 48 hrs by sulforhodamine B assay; details: SK-MEL-28, 48 h; method in brief: as §2
[5] = system: MOLT-4; test: Antitumor activity against human MOLT4 cells after 48 hrs by sulforhodamine B assay; details: MOLT-4, 48 h; method in brief: as §2
[6] = system: HCT-116; test: Antitumor activity against human HCT116 cells after 48 hrs by sulforhodamine B assay; details: HCT-116, 48 h; method in brief: as §1
[7] = system: MDA-MB-231; test: Antitumor activity against human MDA-MB-231 cells after 48 hrs by sulforhodamine B assay; details: MDA-MB-231, 48 h; method in brief: as §1
[8] = system: Malme-3M; test: Antitumor activity against human MALME-3M cells after 48 hrs by sulforhodamine B assay; method in brief: as §1
[9] = system: NCI-H23; test: Antitumor activity against human NCI-H23 cells after 48 hrs by sulforhodamine B assay; details: NCI-H23, 48 h; method in brief: as §2
[10] = system: NCI-H460; test: Antitumor activity against human NCI-H460 cells after 48 hrs by sulforhodamine B assay; details: NCI-H460, 48 h; method in brief: as §2
[11] = system: CCRF-CEM; test: Antitumor activity against human CCRF-CEM cells after 48 hrs by sulforhodamine B assay; method in brief: as §1
[12] = system: SF-295; test: Antitumor activity against human SF295 cells after 48 hrs by sulforhodamine B assay; details: SF-295, 48 h; method in brief: as §2
[13] = system: EKVX; test: Antitumor activity against human EKVX cells after 48 hrs by sulforhodamine B assay; method in brief: as §1
[14] = system: KM12; test: Antitumor activity against human KM12 cells after 48 hrs by sulforhodamine B assay; details: KM12, 48 h; method in brief: as §1
[15] = system: SK-MEL-5; test: Antitumor activity against human SK-MEL-5 cells after 48 hrs by sulforhodamine B assay; details: SK-MEL-5, 48 h; method in brief: as §2
[16] = system: PC-3; test: Antitumor activity against human PC3 cells after 48 hrs by sulforhodamine B assay; details: PC-3, 48 h; method in brief: as §2
[17] = system: SK-MEL-2; test: Antitumor activity against human SK-MEL-2 cells after 48 hrs by sulforhodamine B assay; details: SK-MEL-2, 48 h; method in brief: as §2
[18] = system: SNB-19; test: Antitumor activity against human SNB19 cells after 48 hrs by sulforhodamine B assay; details: SNB-19, 48 h; method in brief: as §2
[19] = system: A498; test: Antitumor activity against human A498 cells after 48 hrs by sulforhodamine B assay; details: A498, 48 h; method in brief: as §1
[20] = system: HL-60(TB); test: Antitumor activity against human HL-60(TB) cells after 48 hrs by sulforhodamine B assay; details: HL-60, 48 h
Method in brief: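 NCI panel screen. Cells were grown in RPMI-1640 with 5% FBS and 2 mM L-glutamine, seeded at 5000–40,000 cells/well depending on doubling time, and preincubated 24 h at 37 °C in 5% CO2. Compound was diluted from a DMSO concentrate to five levels and given for 48 h. Settled cells were fixed with TCA (final 16%), stained with 0.4% SRB, and read at 515 nm. GI50 was taken from [(Ti−Tz)/(C−Tz)]×100 = 50.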

[21] = system: A549; test: Antitumor activity against human A549 cells after 48 hrs by sulforhodamine B assay; details: A549, 48 h; method in brief: as §1
[22] = system: IGROV-1; test: Antitumor activity against human IGROV1 cells after 48 hrs by sulforhodamine B assay; details: IGROV-1, 48 h; method in brief: as §1
[23] = system: OVCAR-8; test: Antitumor activity against human OVCAR8 cells after 48 hrs by sulforhodamine B assay; details: OVCAR-8, 48 h; method in brief: as §2
[24] = system: NCI/ADR-RES; test: Antitumor activity against human NCI/ADR-RES cells after 48 hrs by sulforhodamine B assay; method in brief: as §2
[25] = system: UACC-62; test: Antitumor activity against human UACC62 cells after 48 hrs by sulforhodamine B assay; details: UACC-62, 48 h
Method in brief: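 Cells grown in RPMI-1640 with 5% FBS and 2 mM glutamine, plated and preincubated 24 h; time-zero plates TCA-fixed. Five-level serial dilutions added, 48 h at 37 °C. TCA fixation, SRB staining, absorbance 515 nm. GI50 derived from [(Ti−Tz)/(C−Tz)]×100 = 50; TGI is concentration giving 100% growth inhibition.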

[26] = system: HT-29; test: Antitumor activity against human HT-29 cells after 48 hrs by sulforhodamine B assay; details: HT-29, 48 h; method in brief: as §1

**Q.** How did the GI50 [1] turn out when COc1ccc(NC(=O)Nc2ccccc2OCCCOc2ccccc2NC(=O)Nc2ccc(OC)cc2)cc1 was run?
**A.** > 100 µM

**Q.** And the TGI [1]?
**A.** > 100 µM

**Q.** What about the GI50 [2] of the same compound?
**A.** 1.5 µM

**Q.** What about the TGI [2] of the same compound?
**A.** 5.3 µM

**Q.** And the GI50 [3]?
**A.** 14.3 µM

**Q.** What about the TGI [3] of the same compound?
**A.** > 100 µM

**Q.** What about the GI50 [4] of the same compound?
**A.** > 100 µM

**Q.** And the TGI [4]?
**A.** > 100 µM

**Q.** And the GI50 [5]?
**A.** 17.7 µM

**Q.** And the TGI [5]?
**A.** 36.6 µM

**Q.** What about the GI50 [6] of the same compound?
**A.** 5.3 µM

**Q.** And the TGI [6]?
**A.** > 100 µM

**Q.** What about the GI50 [7] of the same compound?
**A.** 8.8 µM

**Q.** And the TGI [7]?
**A.** > 100 µM

**Q.** What about the GI50 [8] of the same compound?
**A.** 0.3 µM

**Q.** And the TGI [8]?
**A.** 5.3 µM

**Q.** And the GI50 [9]?
**A.** 12.4 µM

**Q.** What about the TGI [9] of the same compound?
**A.** > 100 µM

**Q.** What about the GI50 [10] of the same compound?
**A.** > 100 µM

**Q.** What about the TGI [10] of the same compound?
**A.** > 100 µM

**Q.** What about the GI50 [11] of the same compound?
**A.** 14.4 µM

**Q.** What about the TGI [11] of the same compound?
**A.** 78.9 µM

**Q.** And the GI50 [12]?
**A.** 29.9 µM

**Q.** And the TGI [12]?
**A.** > 100 µM

**Q.** And the GI50 [13]?
**A.** 10.5 µM

**Q.** What about the TGI [13] of the same compound?
**A.** > 100 µM

**Q.** What about the GI50 [14] of the same compound?
**A.** > 100 µM

**Q.** What about the TGI [14] of the same compound?
**A.** > 100 µM

**Q.** What about the GI50 [15] of the same compound?
**A.** > 100 µM

**Q.** What about the TGI [15] of the same compound?
**A.** > 100 µM

**Q.** And the GI50 [16]?
**A.** > 100 µM

**Q.** And the TGI [16]?
**A.** > 100 µM

**Q.** What about the GI50 [17] of the same compound?
**A.** > 100 µM

**Q.** What about the TGI [17] of the same compound?
**A.** > 100 µM

**Q.** And the GI50 [18]?
**A.** 4.3 µM

**Q.** And the TGI [18]?
**A.** 26.1 µM

**Q.** What about the GI50 [19] of the same compound?
**A.** 16 µM

**Q.** What about the TGI [19] of the same compound?
**A.** 72.9 µM

**Q.** And the GI50 [20]?
**A.** 26.7 µM

**Q.** What about the TGI [20] of the same compound?
**A.** 68 µM

**Q.** What about the GI50 [21] of the same compound?
**A.** > 100 µM

**Q.** And the TGI [21]?
**A.** > 100 µM

**Q.** And the GI50 [22]?
**A.** > 100 µM

**Q.** And the TGI [22]?
**A.** > 100 µM

**Q.** And the GI50 [23]?
**A.** 8.9 µM

**Q.** And the TGI [23]?
**A.** > 100 µM

**Q.** And the GI50 [24]?
**A.** > 100 µM

**Q.** And the TGI [24]?
**A.** > 100 µM

**Q.** What about the GI50 [25] of the same compound?
**A.** > 100 µM

**Q.** What about the TGI [25] of the same compound?
**A.** > 100 µM

**Q.** And the GI50 [26]?
**A.** > 100 µM

**Q.** What about the TGI [26] of the same compound?
**A.** > 100 µM
